≈ marks a conversion by molar mass, not a printed value.
Experiments:
[1] = test system: Enterovirus C; test: The ratio of the poliovirus viral titer of the virus control (reduction factor) to the viral titer in the presence of the maximal non-toxic dose (RF MNTD); format: functional
How it was run: (§1)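 Poliovirus type 1 Brunhilde 1A/S3 in Vero monolayers. Serial 10-fold virus dilutions adsorbed 1 h at 37 °C, then serial 2-fold compound dilutions were added. Incubated at 37 °C and scored for CPE by light microscopy, with a 3-day readout. Titer reduction is control/treated TCD50/mL. ED99 is the minimum concentration inhibiting 99% of virus. Virus, cell and compound controls were included.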

[2] = test system: Enterovirus C; test: Maximal non-toxic dose (MNTD) that shows antiviral activity.; format: functional
How it was run: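 End-point titration. Poliovirus type 1 Brunhilde was run in Vero cells at 37 °C with a 3-day read. Rhinovirus 15 was run in human skin fibroblasts at 33 °C with a 7-day read. Monolayers got serial 10-fold virus dilutions and adsorbed 1 h at 37 °C, then serial 2-fold compound dilutions (DMSO stock in maintenance medium). CPE was read by light microscopy. RF = control titer (TCD50/mL) / titer at maximal nontoxic dose.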

[3] = test system: Enterovirus C; test: Minimal dose which produces titer reduction at 10 ug/mL (mD RF10e3); format: functional
[4] = test system: Enterovirus C; test: Minimum drug concentration at which 99% of the polio virus is inhibited; format: functional; how it was run: as §1
[5] = Cytotoxic dose at which 50% growth of normal cells is inhibited; format: cell-based; details: chlorocebus sabaeus, Vero cells; read-out: CyD50
How it was run: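 Cell-growth cytotoxicity in Vero cells or human skin fibroblasts. Serial 2-fold dilutions in M-199 with 6% newborn calf serum were added in quadruplicate to 10⁶ cells and held 6 days at 37 °C. Cells were trypsinized, counted and reseeded with compound, repeated five times. Generation time was calculated per concentration. CyD50 = lowest concentration at least doubling generation time versus untreated cells.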

[6] = Therapeutic Index measured as the ratio of CyD50(polio) / ED99(polio) values; format: organism-based; details: enterovirus c; read-out: Therapeutic index 99
How it was run: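 TI99 = CyD50/ED99 for poliovirus. ED99 came from end-point titration in Vero cells at 37 °C over 3 days. CyD50 came from Vero cell growth: 10⁶ cells were given serial 2-fold compound dilutions in quadruplicate for 6 days at 37 °C, then trypsinized, counted and reseeded, repeated five times. Generation time was calculated per concentration.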

[7] = test system: Human rhinovirus sp.; test: Minimum drug concentration at which 99% of the rhino virus is inhibited.; format: functional
How it was run: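 End-point titration with rhinovirus type 15 on human skin fibroblast monolayers. Cells were infected with serial 10-fold virus dilutions and allowed 1 h adsorption at 37 °C. Serial 2-fold compound dilutions were then added and plates incubated at 33 °C. CPE was read daily by light microscopy for at least 1 week, titres as TCD50/mL. ED99 = minimum concentration inhibiting 99% of virus.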

[8] = test system: Human rhinovirus sp.; test: Cytotoxic dose at which 50% growth of normal cells is inhibited against rhino virus infection.; format: functional
How it was run: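 Human skin fibroblasts, 10⁶ cells per flask, given serial 2-fold dilutions in quadruplicate in M-199 with 6% newborn calf serum and held 6 days at 37 °C. Cells were trypsinized, counted in a chamber and reseeded with compound over five repeat cycles. CyD50 = lowest concentration at least doubling cell generation time relative to untreated control.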

Row | SMILES | Reduction factor [1] | Max non-toxic dose [2] [µg/mL] | Minimal dose [3] [µg/mL] | ED99 [4] [µg/mL] | CC50 [5] [µg/mL] | selectivity ratio [6] | ED99 [7] [µg/mL] | CyD50 [8] [µg/mL]
1 | COc1ccc(-c2oc3cc(OC)cc(O)c3c(=O)c2OC)cc1 | 1 | >50 |  |  |  |  |  | 
2 | COc1c(O)cc2oc(-c3ccc(O)cc3)c(OC)c(=O)c2c1O [3,6-DIMETHOXY KAEMPFEROL] | 100000 | 20 | 1 | 0.5 | 25 (≈ 75.7 µM) | 50 |  | 
3 | COc1c(-c2ccc(O)cc2)oc2c(C)cc(Cl)cc2c1=O | 1 | 25 |  | >50 | 50 (≈ 158 µM) | < 1 |  | 
4 | COc1c(-c2ccc(O)cc2)oc2cc(C(C)C)ccc2c1=O |  | 25 |  |  |  |  |  | 
5 | COc1cc(O)c2c(=O)c(OC)c(-c3ccc(OC)c(OC)c3)oc2c1 [RETUSIN] | 1 | >50 |  |  |  |  |  | 
6 | COc1ccc(-c2oc3ccc(O)cc3c(=O)c2OC)cc1 | 1 | 100 |  |  |  |  |  | 
7 | COc1c(-c2ccc(O)cc2)oc2cc(F)ccc2c1=O | 1000 | 10 |  | 10 | 25 (≈ 87.3 µM) | 2.5 |  | 
8 | COc1c(-c2ccc(O)c(O)c2)oc2cc(O)cc(O)c2c1=O [3-O-METHYLQUERCETIN] | 1000000 | 20 | 0.5 | 0.3 | 5 (≈ 15.8 µM) | 16.7 |  | 
9 | COc1ccc(-c2oc3ccc(OC)cc3c(=O)c2OC)cc1 |  | 50 |  |  | 100 (≈ 320 µM) | 2 | 50 | 100
10 | COc1ccc(-c2oc3c(OC)c(OC)c(OC)c(OC)c3c(=O)c2OC)cc1OC [3,5,6,7,8,3',4'-HEPTAMETHOXYFLAVONE] | 100000 | 50 | 25 |  |  |  |  | 
11 | COc1ccc(-c2oc3cc(O)cc(O)c3c(=O)c2OC)cc1 [ERMANIN] |  | 10 | 5 | 5 | 50 (≈ 159 µM) | 10 |  | 
12 | COc1c(-c2ccc(O)c(O)c2)oc2c(OC)c(O)cc(O)c2c1=O | 1000000 | 20 | 2 | 1.5 | 10 (≈ 28.9 µM) | 6.6 |  | 
13 | COc1ccc(-c2oc3c(OC)c(O)cc(O)c3c(=O)c2OC)cc1 | 1 | >10 |  |  |  |  |  | 
14 | COc1c(-c2ccc(O)cc2)oc2cc(O)cc(O)c2c1=O [ISOKAEMPFERIDE] | 1000000 | 10 | 0.25 | 0.2 | 10 (≈ 33.3 µM) | 50 |  | 
15 | COc1c(-c2ccc(Cl)cc2)oc2cc(C)ccc2c1=O | 1 | 25 |  | <1000 | 100 (≈ 333 µM) |  |  | 
16 | COc1ccc(-c2oc3c(OC)c(OC)c(OC)c(O)c3c(=O)c2OC)cc1OC | 10000 | 50 | 50 |  |  |  |  | 
17 | COc1c(-c2ccc(O)cc2)oc2ccccc2c1=O | 100000 | 15 | 6 | 6 | 10 (≈ 37.3 µM) | 1.7 |  | 

Row | SMILES | Reduction factor [1] | Max non-toxic dose [2] [µg/mL] | Minimal dose [3] [µg/mL] | ED99 [4] [µg/mL] | CC50 [5] [µg/mL] | selectivity ratio [6] | ED99 [7] [µg/mL] | CyD50 [8] [µg/mL]
18 | COc1cc(O)c2c(=O)c(OC)c(-c3ccc(O)c(O)c3)oc2c1 | 1000000 | 10 | 0.5 | 0.3 | 10 (≈ 30.3 µM) | 33.3 |  | 
19 | COc1c(-c2ccc(O)cc2)oc2ccc(C)cc2c1=O |  | 12 |  | 5 | 75 (≈ 266 µM) | 15 | <1000 | 75
20 | COc1ccc(-c2oc3cc(O)cc(O)c3c(=O)c2OC)cc1OC |  | 50 | 2.5 |  |  |  |  | 
21 | COc1c(-c2ccc(O)cc2)oc2ccc(Cl)cc2c1=O |  | 100 | 1.5 | 6 | 100 (≈ 330 µM) | 16.7 | <1000 | 100
22 | COc1ccc(-c2oc3c(OC)c(OC)cc(O)c3c(=O)c2OC)cc1 |  | 7.5 |  |  |  |  |  | 
23 | Cc1ccc2c(=O)c(Cl)c(-c3ccc(O)cc3)oc2c1 |  |  |  |  | 50 (≈ 174 µM) |  | 20 | 50
24 | COc1cc(O)c2c(=O)c(OC)c(-c3ccc(O)c(OC)c3)oc2c1 [PACHYPODOL] | 1000000 | 20 | 0.5 | 2.5 | 25 (≈ 72.6 µM) | 10 |  | 
25 | COc1ccc2oc(-c3ccc(O)cc3)c(OC)c(=O)c2c1 |  | 50 |  | 25 | 200 (≈ 670 µM) | 8 |  | 
26 | COc1ccc(-c2oc3cc(O)c(OC)c(O)c3c(=O)c2OC)cc1 [SANTIN] | 1 | 100 |  |  |  |  |  | 
27 | COc1c(-c2ccc(O)cc2)oc2c(OC)cccc2c1=O | 1000000 | 50 | 2.5 | 20 | 25 (≈ 83.8 µM) | 1.25 |  | 
28 | COc1ccc(-c2oc3cc(C)ccc3c(=O)c2OC)cc1 | 1 | 100 |  |  |  |  |  | 
29 | Cc1ccc2c(=O)c(N)c(-c3ccc(O)cc3)oc2c1 |  |  |  |  | 10 (≈ 37.4 µM) |  |  | 
30 | COc1ccc(-c2oc3cc(OC)c(OC)cc3c(=O)c2OC)cc1OC | 10000 | 50 | 50 |  |  |  |  | 
31 | Cc1ccc2c(=O)c(C)c(-c3ccc(O)cc3)oc2c1 |  |  |  |  | 100 (≈ 376 µM) |  | 25 | 100
32 | COc1c(-c2ccc(OC(C)=O)c(OC(C)=O)c2)oc2cc(OC(C)=O)cc(OC(C)=O)c2c1=O | 1000000 | >50 | 2 |  |  |  |  | 
33 | COc1ccc(-c2oc3cccc(OC)c3c(=O)c2OC)cc1 | 1 | 100 |  |  |  |  |  | 
34 | COc1c(-c2ccc(O)cc2)oc2cc(Br)ccc2c1=O | 10 | 30 |  | >30 | 30 (≈ 86.4 µM) | < 1 |  | 

From ChEMBL document CHEMBL1125251, “4'-Hydroxy-3-methoxyflavones with potent antipicornavirus activity” (J Med Chem, 1991)
